{"source": "ChEMBL document CHEMBL4411319", "about": "“Discovery of Macrocyclic Inhibitors of Apurinic/Apyrimidinic Endonuclease 1” (J Med Chem, 2019)", "key": {"[1]": {"experiment": "Cytotoxicity against human Pa02C cells after 48 hrs by Alamar Blue-based assay", "format": "functional, cell-based", "procedure,_shortened": "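Patient-derived pancreatic Pa02c cells, low passage, kept in DMEM with 10% FBS. Plated at 2000 cells/well on poly-D-lysine-coated plates and grown overnight at 37 °C, 5% CO2. Dosed in 5% FBS DMEM from 100 μM, 1:2 serial dilution, 5 points, with DMSO vehicle and drug-background wells. Grown 48 h, then fresh medium with 10% Alamar Blue for 4 h and fluorescence read. Background subtracted, normalized to media alone, mean with standard error.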"}, "[2]": {"molecular_target": "T1, DNA repair nuclease/redox regulator APEX1 (Homo sapiens, UniProt P27695)", "T1 sequence (P27695 whole entry)": "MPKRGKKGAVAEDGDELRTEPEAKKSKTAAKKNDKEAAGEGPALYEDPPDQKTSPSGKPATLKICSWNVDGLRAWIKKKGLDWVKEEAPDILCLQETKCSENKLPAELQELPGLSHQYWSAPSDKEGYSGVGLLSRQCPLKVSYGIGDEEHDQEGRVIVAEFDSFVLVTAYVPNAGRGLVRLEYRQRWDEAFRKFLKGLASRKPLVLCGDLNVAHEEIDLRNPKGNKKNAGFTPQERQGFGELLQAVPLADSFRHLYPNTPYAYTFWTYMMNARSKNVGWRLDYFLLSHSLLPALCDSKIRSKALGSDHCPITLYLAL", "experiment": "Inhibition of full length human APE1 assessed as reduction in endonuclease activity by measuring DNA cleavage of abasic sites using 6-FAM labelled two annealed oligonucleotides as AP site mimic substrate by fluorescence-based assay", "procedure,_shortened": "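Purified full-length APE1 (0.25-1.25 nM) added at once to 50 nM annealed duplex: 5'-6-FAM-labelled AP-site-mimic strand paired with a quencher-labelled strand. Buffer 50 mM Tris, 1 mM MgCl2, 50 mM NaCl, pH 7.5. Compound in triplicate, 10-point 1:2 dilution from 100 μM. Fluorescence from cleavage read kinetically at five 1-min intervals. Reaction rate compared with DMSO vehicle.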"}, "[3]": {"molecular_target": "T1, DNA repair nuclease/redox regulator APEX1", "experiment": "Inhibition of APE1 in human ST8814 cells assessed as effect on MMS-induced DNA damage by measuring tail DNA level at 100 uM after 1 hr in presence of MMS by comet assay", "format": "cell-based", "set-up": "scale not given: the % may be the effect or the level left", "procedure,_shortened": "(§1)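 Malignant peripheral nerve sheath tumor ST8814 cells seeded at 130,000/well in DMEM + 10% FBS and grown overnight. Treated 1 h at 37 °C in Opti-MEM with compound (100 μM or EC30) alone or with 1.0 mM MMS. Trypsinized, then alkaline comet assay: lysis 60 min, unwinding at pH 13 for 20 min, electrophoresis at 1 V/cm for 30 min, SYBR Gold stain. Percent tail DNA averaged over 20 comets; two independent experiments.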"}, "[4]": {"experiment": "Induction of DNA damage in human ST8814 cells measuring tail DNA level at 100 uM after 1 hr in presence of MMS by comet assay (reference value: 16%)", "format": "functional", "procedure,_shortened": "as §1"}}}
{"smiles": "Cc1ccc(S(=O)(=O)n2cccc2[C@@H]2NC(=O)[C@H](Cc3c[nH]c4ccccc34)NC(=O)C[C@@H](c3cccc(C(F)(F)F)c3)NC(=O)C/C=C/[C@@H]2C)cc1", "values": [{"measurement": "EC50", "setting": "[1]", "value": 6.7, "unit": "µM"}, {"measurement": "IC50", "setting": "[2]", "value": 52.6, "unit": "µM"}]}
{"smiles": "Cc1ccc([C@@H]2CC(=O)N[C@@H](Cc3c[nH]c4ccccc34)C(=O)N[C@@H](c3cccn3S(=O)(=O)c3ccc(C)cc3)[C@@H](C)/C=C/CC(=O)N2)cc1", "values": [{"measurement": "EC50", "setting": "[1]", "value": "> 100", "unit": "µM"}, {"measurement": "Activity", "setting": "[3]", "value": 40, "unit": "%"}, {"measurement": "Activity", "setting": "[4]", "value": 20, "unit": "%"}, {"measurement": "IC50", "setting": "[2]", "value": 2.5, "unit": "µM"}]}
{"smiles": "Cc1ccc(S(=O)(=O)n2cccc2[C@@H]2NC(=O)[C@H](Cc3c[nH]c4ccccc34)NC(=O)C[C@@H](Cc3ccc(Cl)cc3)NC(=O)C/C=C/[C@@H]2C)cc1", "values": [{"measurement": "EC50", "setting": "[1]", "value": "> 100", "unit": "µM"}, {"measurement": "IC50", "setting": "[2]", "value": 1.9, "unit": "µM"}]}
{"smiles": "Cc1ccc(S(=O)(=O)n2cccc2[C@@H]2NC(=O)[C@H](Cc3c[nH]c4ccccc34)NC(=O)CCCCNC(=O)C/C=C/[C@@H]2C)cc1", "values": [{"measurement": "EC50", "setting": "[1]", "value": "> 100", "unit": "µM"}, {"measurement": "IC50", "setting": "[2]", "value": "> 50", "unit": "µM"}]}
{"smiles": "C[C@H]1/C=C/CC(=O)N[C@H](c2ccc(Cl)cc2)CC(=O)N[C@@H](Cc2c[nH]c3ccccc23)C(=O)N[C@H]1c1ccccc1", "values": [{"measurement": "EC50", "setting": "[1]", "value": 22, "unit": "µM"}, {"measurement": "IC50", "setting": "[2]", "value": "> 100", "unit": "µM"}]}
{"smiles": "Cc1ccc(S(=O)(=O)n2cccc2[C@@H]2NC(=O)[C@H](Cc3c[nH]c4ccccc34)NC(=O)C[C@@H](c3ccc(Cl)cc3)NC(=O)C/C=C/[C@@H]2C)cc1", "values": [{"measurement": "EC50", "setting": "[1]", "value": "> 100", "unit": "µM"}, {"measurement": "IC50", "setting": "[2]", "value": 12.1, "unit": "µM"}]}
{"smiles": "C[C@H]1/C=C/CC(=O)OCCC(Oc2ccc3c(c2)OCO3)C(=O)N[C@@H](Cc2c[nH]c3ccccc23)C(=O)N[C@H]1c1ccccc1", "note": "(stereo partly specified)", "values": [{"measurement": "IC50", "setting": "[2]", "value": 1.8, "unit": "µM"}, {"measurement": "inhibition", "setting": "[2]", "value": "Dose-dependent effect"}]}
{"smiles": "C[C@H]1/C=C/CC(=O)OCCCCC(=O)N[C@@H](Cc2c[nH]c3ccccc23)C(=O)N[C@H]1c1ccccc1", "values": [{"measurement": "EC50", "setting": "[1]", "value": "> 50", "unit": "µM"}, {"measurement": "IC50", "setting": "[2]", "value": 63.5, "unit": "µM"}]}
{"smiles": "Cc1ccc(S(=O)(=O)n2cccc2[C@@H]2NC(=O)[C@H](Cc3c[nH]c4ccccc34)NC(=O)C(c3ccccc3)CCOC(=O)C/C=C/[C@@H]2C)cc1", "note": "(stereo partly specified)", "values": [{"measurement": "inhibition", "setting": "[2]", "value": "Dose-dependent effect"}]}
{"smiles": "CC(=O)Nc1sc2c(c1-c1nc3ccccc3s1)CCN(C(C)C)C2", "values": [{"measurement": "Activity", "setting": "[3]", "value": 34, "unit": "%"}, {"measurement": "Activity", "setting": "[4]", "value": 17, "unit": "%"}]}
{"smiles": "Cc1ccc(S(=O)(=O)n2cccc2[C@@H]2NC(=O)[C@H](Cc3c[nH]c4ccccc34)NC(=O)C(Oc3ccc(C(F)(F)F)cc3)CCOC(=O)C/C=C/[C@@H]2C)cc1", "note": "(stereo partly specified)", "values": [{"measurement": "IC50", "setting": "[2]", "value": 2.5, "unit": "µM"}, {"measurement": "inhibition", "setting": "[2]", "value": "Dose-dependent effect"}]}
{"smiles": "Cc1ccc(S(=O)(=O)n2cccc2[C@@H]2NC(=O)[C@H](Cc3c[nH]c4ccccc34)NC(=O)CCCNC(=O)C/C=C/[C@@H]2C)cc1", "values": [{"measurement": "EC50", "setting": "[1]", "value": 35, "unit": "µM"}, {"measurement": "IC50", "setting": "[2]", "value": 29.2, "unit": "µM"}]}
{"smiles": "C[C@H]1/C=C/CC(=O)N[C@H](c2ccc(F)cc2)CC(=O)N[C@@H](Cc2c[nH]c3ccccc23)C(=O)N[C@H]1c1ccccc1", "values": [{"measurement": "EC50", "setting": "[1]", "value": 36.2, "unit": "µM"}, {"measurement": "IC50", "setting": "[2]", "value": 55.1, "unit": "µM"}]}
{"smiles": "Cc1ccc(S(=O)(=O)n2cccc2[C@@H]2NC(=O)[C@H](Cc3c[nH]c4ccccc34)NC(=O)CCNC(=O)C/C=C/[C@@H]2C)cc1", "values": [{"measurement": "EC50", "setting": "[1]", "value": 58.4, "unit": "µM"}, {"measurement": "Activity", "setting": "[3]", "value": 96, "unit": "%"}, {"measurement": "Activity", "setting": "[4]", "value": 12, "unit": "%"}, {"measurement": "IC50", "setting": "[2]", "value": 33.2, "unit": "µM"}]}
{"smiles": "Cc1ccc(S(=O)(=O)n2cccc2[C@@H]2NC(=O)[C@H](Cc3c[nH]c4ccccc34)NC(=O)C[C@H](CCc3ccccc3)NC(=O)C/C=C/[C@@H]2C)cc1", "values": [{"measurement": "EC50", "setting": "[1]", "value": "> 100", "unit": "µM"}, {"measurement": "IC50", "setting": "[2]", "value": 2.6, "unit": "µM"}]}
{"smiles": "Cc1ccc(S(=O)(=O)n2cccc2[C@@H]2NC(=O)[C@H](Cc3c[nH]c4ccccc34)NC(=O)C[C@@H](CCc3ccccc3)NC(=O)C/C=C/[C@@H]2C)cc1", "values": [{"measurement": "EC50", "setting": "[1]", "value": "> 100", "unit": "µM"}, {"measurement": "Activity", "setting": "[3]", "value": 54, "unit": "%"}, {"measurement": "Activity", "setting": "[4]", "value": 12, "unit": "%"}, {"measurement": "IC50", "setting": "[2]", "value": 2.7, "unit": "µM"}]}
{"smiles": "Cc1ccc(S(=O)(=O)n2cccc2[C@@H]2NC(=O)[C@H](Cc3c[nH]c4ccccc34)NC(=O)C(Oc3ccccc3)CCOC(=O)C/C=C/[C@@H]2C)cc1", "note": "(stereo partly specified)", "values": [{"measurement": "inhibition", "setting": "[2]", "value": "Dose-dependent effect"}]}
{"smiles": "Cc1ccc(S(=O)(=O)n2cccc2[C@@H]2NC(=O)[C@H](Cc3c[nH]c4ccccc34)NC(=O)C[C@@H](c3ccc(C(F)(F)F)cc3)NC(=O)C/C=C/[C@@H]2C)cc1", "values": [{"measurement": "EC50", "setting": "[1]", "value": "> 100", "unit": "µM"}, {"measurement": "Activity", "setting": "[3]", "value": 95, "unit": "%"}, {"measurement": "Activity", "setting": "[4]", "value": 18, "unit": "%"}, {"measurement": "IC50", "setting": "[2]", "value": 1.3, "unit": "µM"}]}
{"smiles": "Cc1ccc(S(=O)(=O)n2cccc2[C@@H]2NC(=O)[C@H](Cc3c[nH]c4ccccc34)NC(=O)CCCOC(=O)C/C=C/[C@@H]2C)cc1", "values": [{"measurement": "EC50", "setting": "[1]", "value": "> 100", "unit": "µM"}, {"measurement": "IC50", "setting": "[2]", "value": 10.6, "unit": "µM"}]}
{"smiles": "C[C@H]1/C=C/CC(=O)OCCCC(=O)N[C@@H](Cc2c[nH]c3ccccc23)C(=O)N[C@H]1c1ccccc1", "values": [{"measurement": "EC50", "setting": "[1]", "value": "> 100", "unit": "µM"}, {"measurement": "IC50", "setting": "[2]", "value": "> 100", "unit": "µM"}]}
{"smiles": "Cc1ccc(S(=O)(=O)n2cccc2[C@@H]2NC(=O)[C@H](Cc3c[nH]c4ccccc34)NC(=O)CCCCOC(=O)C/C=C/[C@@H]2C)cc1", "values": [{"measurement": "EC50", "setting": "[1]", "value": "> 100", "unit": "µM"}, {"measurement": "Activity", "setting": "[3]", "value": 27, "unit": "%"}, {"measurement": "Activity", "setting": "[4]", "value": 26, "unit": "%"}, {"measurement": "IC50", "setting": "[2]", "value": 9.3, "unit": "µM"}]}
{"smiles": "Cc1ccc(S(=O)(=O)n2cccc2[C@@H]2NC(=O)[C@H](Cc3c[nH]c4ccccc34)NC(=O)C[C@@H](c3ccc(F)cc3)NC(=O)C/C=C/[C@@H]2C)cc1", "values": [{"measurement": "EC50", "setting": "[1]", "value": "> 100", "unit": "µM"}, {"measurement": "IC50", "setting": "[2]", "value": 5.7, "unit": "µM"}]}
{"smiles": "C[C@H]1/C=C/CC(=O)N[C@H](c2ccc(C(F)(F)F)cc2)CC(=O)N[C@@H](Cc2c[nH]c3ccccc23)C(=O)N[C@H]1c1ccccc1", "values": [{"measurement": "EC50", "setting": "[1]", "value": 58.5, "unit": "µM"}, {"measurement": "Activity", "setting": "[3]", "value": 67, "unit": "%"}, {"measurement": "Activity", "setting": "[4]", "value": 12, "unit": "%"}, {"measurement": "IC50", "setting": "[2]", "value": 26.5, "unit": "µM"}]}
